In assay [1] the test system is Trypanosoma brucei rhodesiense. Kind of assay: Antitrypanosomal activity against Trypanosoma brucei rhodesiense infected in vervet monkey 485 assessed as time to detect CSF parasitosis at 1 mg/kg, po administered on day 7 post infection for 5 days measured after 7 to 14 days. The class given is functional. In outline:
(§1)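 Trypanosomes and white cells in free-flowing CSF were counted by hemocytometer. Negative CSF was centrifuged and re-examined. Samples still negative were inoculated at 0.2 ml intraperitoneally into two mice each. Drug was given once daily by oral gavage: 5 days from day 7 p.i., or 10 days from day 28 p.i.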

Assay [2] concerns Trypanosoma brucei rhodesiense. Kind of assay: Antitrypanosomal activity against Trypanosoma brucei rhodesiense infected in vervet monkey 483 assessed as time to detect CSF parasitosis at 3 mg/kg, po administered on day 7 post infection for 5 days measured after 14 to 21 days by microscopy. The class given is functional. In outline:
as §1

Assay [3] has as its system Trypanosoma brucei rhodesiense. The assay is described as follows: Antitrypanosomal activity against Trypanosoma brucei rhodesiense infected in vervet monkey 468 assessed as cure from infection at 10 mg/kg, po administered on day 7 post infection for 5 days. The format is functional, organism-based. Also noted: dose 10 mg/kg. Put shortly: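 Vervet monkeys (n=3 per group), infected with T. b. rhodesiense KETRI 2537. Dosed by oral gavage with a suspension once daily for 5 consecutive days from day 7 p.i. Cure meant no trypanosomes over 180 days p.t. in blood (wet film, HCT) or CSF (hemocytometer, centrifugation), with mouse subinoculation of negative samples.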

The subject of assay [4] is Trypanosoma brucei rhodesiense. The assay is described as follows: Antitrypanosomal activity against Trypanosoma brucei rhodesiense infected in vervet monkey 501 assessed as time to detect CSF parasitosis at 10 mg/kg, po administered on day 28 post infection for 10 days measured after 7 to 14 days. The class given is functional, organism-based. Further details: dose 10 mg/kg. In outline: as §1

Assay [5] relates to Trypanosoma brucei rhodesiense. Kind of assay: Antitrypanosomal activity against Trypanosoma brucei rhodesiense infected in vervet monkey 520 assessed as time to detect CSF parasitosis at 10 mg/kg, po administered on day 28 post infection for 10 days measured after 14 to 21 days by microscopy. The class given is functional. Put shortly: as §1
Assay [6] has as its system Trypanosoma brucei rhodesiense. The assay is described as follows: Antitrypanosomal activity against Trypanosoma brucei rhodesiense infected in vervet monkey assessed as change in packed cell volume at 1 mg/kg, po administered on day 7 post infection for 5 days measured on day 28 post treatment. The format is functional. Put shortly:
(§2)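 Vervet monkeys, three per group, were infected intravenously with T. b. rhodesiense KETRI 2537. From day 7 p.i., a drug suspension was given by oral gavage once daily for 5 consecutive days. Packed cell volume was expressed as % change from the group's mean preinfection value. PCV was read at day 0 p.t., day 28 p.t. and endpoint, with follow-up to 180 days p.t.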

Assay [7] concerns Trypanosoma brucei rhodesiense. The assay is described as follows: Antitrypanosomal activity against Trypanosoma brucei rhodesiense infected in vervet monkey assessed as change in packed cell volume at 10 mg/kg, po administered on day 7 post infection for 5 days measured on day 28 post treatment. The class given is functional. Put shortly:
as §2

The source made the active and inactive calls. The calls are words filed in the database; no cut-off is given here.

For the compound `CONC(=N)c1ccc(-c2ccc(-c3ccc(C(=N)NOC)cc3)o2)cc1` [PAFURAMIDINE], the Time in assay [1] is 14 days; in assay [2], 55 days; in assay [5], 119 days. Further, the Time entry in assay [3] is “Active”. Also, the Time entry in assay [4] was “inactive”. For the same compound, the Activity is -17% in assay [6] and -1.6% in assay [7].

The record behind these values is ChEMBL document CHEMBL1649125, “Efficacy of the novel diamidine compound 2,5-Bis(4-amidinophenyl)- furan-bis-O-Methlylamidoxime (Pafuramidine, DB289) against Trypanosoma brucei rhodesiense infection in vervet monkeys after oral administration” (2009).
